# From ChEMBL document CHEMBL4118097, “Selective Inhibitors of Dual Leucine Zipper Kinase (DLK, MAP3K12) with Activity in a Model of Alzheimer's Disease” (J Med Chem, 2017)
# Tests used:
# [1] = biological target: T1, Mitogen-activated protein kinase kinase kinase 12 (Homo sapiens, UniProt Q12852); experiment: Inhibition of doxycycline inducible human DLK transfected in HEK293 cells assessed as JNK phosphorylation after […] by Hoechst-33342 staining-based assay; type: cell-based
# T1 sequence (Q12852 whole entry): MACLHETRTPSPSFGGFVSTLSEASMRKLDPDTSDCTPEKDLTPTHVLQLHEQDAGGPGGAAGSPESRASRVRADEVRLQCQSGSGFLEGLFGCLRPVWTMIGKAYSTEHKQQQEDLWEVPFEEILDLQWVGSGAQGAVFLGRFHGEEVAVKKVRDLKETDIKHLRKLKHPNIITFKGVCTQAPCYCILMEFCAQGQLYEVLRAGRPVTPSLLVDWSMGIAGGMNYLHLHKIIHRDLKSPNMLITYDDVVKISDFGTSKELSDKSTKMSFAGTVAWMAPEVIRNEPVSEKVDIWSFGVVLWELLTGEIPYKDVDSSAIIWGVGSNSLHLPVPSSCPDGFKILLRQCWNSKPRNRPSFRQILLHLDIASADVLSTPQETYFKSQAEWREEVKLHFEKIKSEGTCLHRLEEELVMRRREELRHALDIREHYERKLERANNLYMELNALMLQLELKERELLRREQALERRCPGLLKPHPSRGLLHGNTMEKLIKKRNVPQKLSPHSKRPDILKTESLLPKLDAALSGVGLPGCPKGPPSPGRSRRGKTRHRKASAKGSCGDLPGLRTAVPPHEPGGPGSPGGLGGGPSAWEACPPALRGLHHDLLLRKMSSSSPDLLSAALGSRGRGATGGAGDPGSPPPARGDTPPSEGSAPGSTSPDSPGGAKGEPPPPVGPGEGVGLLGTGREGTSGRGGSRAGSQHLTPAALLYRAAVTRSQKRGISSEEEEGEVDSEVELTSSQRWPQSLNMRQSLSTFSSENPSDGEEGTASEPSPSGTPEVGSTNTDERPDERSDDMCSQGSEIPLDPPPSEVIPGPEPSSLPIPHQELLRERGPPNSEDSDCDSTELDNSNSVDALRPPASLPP
# [2] = biological target: T1, Mitogen-activated protein kinase kinase kinase 12; experiment: Binding affinity to full length wild type human DLK (M1 to P859 residues) expressed in mammalian cells by KINOMEscan assay; type: cell-based
# How it was run: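 Binding measured in an outsourced KINOMEscan profiling service, run alongside the homologous kinase LZK; the value is reported as a dissociation constant (Kd).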
# [3] = biological target: Dual specificity protein kinase CLK4 (Homo sapiens) (UniProt Q9HAZ1); experiment: Inhibition of full length recombinant GST-tagged human CLK4 expressed in baculovirus expression system at 1 uM by FRET assay relative to control
# [4] = biological target: Calcium/calmodulin-dependent protein kinase kinase 1 (Homo sapiens) (UniProt Q8N5S9); experiment: Inhibition of recombinant full length His-tagged human CAMKK1 expressed in baculovirus expression system at 1 uM by FRET assay relative to control
# [5] = biological target: NUAK family SNF1-like kinase 1 (Homo sapiens) (UniProt O60285); experiment: Inhibition of recombinant full length His-tagged human ARK5 expressed in baculovirus expression system at 1 uM by FRET assay relative to control
# [6] = biological target: RAC-alpha serine/threonine-protein kinase (Homo sapiens) (UniProt P31749); experiment: Inhibition of recombinant full length His-tagged human AKT1 expressed in baculovirus expression system at 1 uM by FRET assay relative to control
# [7] = biological target: Activin receptor type-1B (Homo sapiens) (UniProt P36896); experiment: Inhibition of recombinant GST-tagged human ACVR1B catalytic domain (150 to 505 residues) expressed in baculovirus expression system at 1 uM by FRET assay relative to control
# [8] = biological target: Mitogen-activated protein kinase kinase kinase kinase 5 (Homo sapiens) (UniProt Q9Y4K4); experiment: Inhibition of recombinant full length His-tagged human KHS1 expressed in baculovirus expression system at 1 uM by FRET assay relative to control
# [9] = biological target: Megakaryocyte-associated tyrosine-protein kinase (Homo sapiens) (UniProt P42679); experiment: Inhibition of recombinant full length His-tagged human Hyl cytoplasmic domain expressed in Escherichia coli at 1 uM by FRET relative to control
# [10] = biological target: Homeodomain-interacting protein kinase 1 (Homo sapiens) (UniProt Q86Z02); experiment: Inhibition of recombinant GST-tagged human HIPK1 catalytic domain expressed in baculovirus expression system at 1 uM by FRET relative to control
# How it was run: (§1)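 Single-point screen at 1 μM compound in a 220-kinase panel run by Life Technologies (SelectScreen). Z′-LYTE format: phosphorylation of a labeled peptide substrate read by FRET. Values are reported as percent inhibition.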
# [11] = biological target: Vascular endothelial growth factor receptor 3 (Homo sapiens) (UniProt P35916); experiment: Inhibition of recombinant GST-tagged human FLT4 cytoplasmic domain expressed in baculovirus expression system at 1 uM by FRET assay relative to control; how it was run: as §1
# [12] = biological target: Protein kinase C alpha type (Homo sapiens) (UniProt P17252); experiment: Inhibition of recombinant full length human PKCalpha expressed in baculovirus expression system at 1 uM by FRET assay relative to control
# [13] = biological target: Serine/threonine-protein kinase MRCK alpha (Homo sapiens) (UniProt Q5VT25); experiment: Inhibition of recombinant His-tagged human MRCKalpha expressed in baculovirus at 1 uM by FRET assay relative to control; how it was run: as §1
# [14] = biological target: MAP kinase-interacting serine/threonine-protein kinase 1 (Homo sapiens) (UniProt Q9BUB5); experiment: Inhibition of recombinant human N-terminal full length GST-tagged MKNK1 expressed in baculovirus at 1 uM by FRET assay relative to control
# [15] = biological target: Serine/threonine-protein kinase Sgk2 (Homo sapiens) (UniProt Q9HBY8); experiment: Inhibition of recombinant full length GST-tagged human SGK2 catalytic domain (54 to 427 residues) expressed in baculovirus expression system at 1 uM by FRET assay relative to control
# How it was run: (§2)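 Single-concentration screen at 1 μM in Life Technologies SelectScreen, across a 220-kinase panel. Z′-LYTE format measures phosphorylation of a labeled peptide by FRET. Results are reported as percent inhibition.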
# [16] = biological target: Rho-associated protein kinase 2 (Homo sapiens) (UniProt O75116); experiment: Inhibition of recombinant N-terminal GST-tagged human ROCK2 catalytic domain (1 to 552 residues) expressed in baculovirus expression system at 1 uM by FRET assay relative to control; how it was run: as §2
# [17] = biological target: Mitogen-activated protein kinase kinase kinase 9 (Homo sapiens, UniProt P80192); experiment: Inhibition of recombinant human GST-tagged MLK1 expressed in baculovirus expression system by FRET assay
# [18] = biological target: Neuronal acetylcholine receptor; alpha4/beta2 (Homo sapiens) (UniProt P17787+P43681); experiment: Binding affinity to alpha4beta2 nAChR (unknown origin) receptor at 10 uM relative to control; type: protein-complex assay
# How it was run: (§3)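 Broad radioligand-binding and enzyme screening panel covering 42 targets (biogenic amine and neuropeptide receptors, ion channels, neurotransmitter transporters, acetylcholinesterase). Single test concentration of 10 μM. Results expressed as binding relative to control, with a hit defined as >50% of control.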
# [19] = biological target: 5-hydroxytryptamine receptor 1A (Homo sapiens) (UniProt P08908); experiment: Binding affinity to 5HT1A receptor (unknown origin) receptor at 10 uM relative to control; how it was run: as §3
# Chain of Activin receptor type-1B (Homo sapiens) (P36896 whole entry, the tested form may be a part): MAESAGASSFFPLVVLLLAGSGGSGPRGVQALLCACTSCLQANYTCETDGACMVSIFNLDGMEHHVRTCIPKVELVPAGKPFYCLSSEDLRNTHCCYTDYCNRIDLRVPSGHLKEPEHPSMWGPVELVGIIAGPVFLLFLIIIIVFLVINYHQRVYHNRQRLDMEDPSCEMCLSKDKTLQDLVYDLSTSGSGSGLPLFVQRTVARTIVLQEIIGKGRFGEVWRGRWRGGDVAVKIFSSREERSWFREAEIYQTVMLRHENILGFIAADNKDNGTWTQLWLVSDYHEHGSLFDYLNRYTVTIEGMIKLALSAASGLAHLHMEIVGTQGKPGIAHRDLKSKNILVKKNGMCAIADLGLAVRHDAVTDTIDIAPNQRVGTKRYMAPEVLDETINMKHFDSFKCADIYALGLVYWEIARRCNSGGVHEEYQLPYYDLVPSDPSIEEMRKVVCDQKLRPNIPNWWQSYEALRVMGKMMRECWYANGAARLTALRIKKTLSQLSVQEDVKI
# Chain of Serine/threonine-protein kinase MRCK alpha (Homo sapiens) (Q5VT25 whole entry): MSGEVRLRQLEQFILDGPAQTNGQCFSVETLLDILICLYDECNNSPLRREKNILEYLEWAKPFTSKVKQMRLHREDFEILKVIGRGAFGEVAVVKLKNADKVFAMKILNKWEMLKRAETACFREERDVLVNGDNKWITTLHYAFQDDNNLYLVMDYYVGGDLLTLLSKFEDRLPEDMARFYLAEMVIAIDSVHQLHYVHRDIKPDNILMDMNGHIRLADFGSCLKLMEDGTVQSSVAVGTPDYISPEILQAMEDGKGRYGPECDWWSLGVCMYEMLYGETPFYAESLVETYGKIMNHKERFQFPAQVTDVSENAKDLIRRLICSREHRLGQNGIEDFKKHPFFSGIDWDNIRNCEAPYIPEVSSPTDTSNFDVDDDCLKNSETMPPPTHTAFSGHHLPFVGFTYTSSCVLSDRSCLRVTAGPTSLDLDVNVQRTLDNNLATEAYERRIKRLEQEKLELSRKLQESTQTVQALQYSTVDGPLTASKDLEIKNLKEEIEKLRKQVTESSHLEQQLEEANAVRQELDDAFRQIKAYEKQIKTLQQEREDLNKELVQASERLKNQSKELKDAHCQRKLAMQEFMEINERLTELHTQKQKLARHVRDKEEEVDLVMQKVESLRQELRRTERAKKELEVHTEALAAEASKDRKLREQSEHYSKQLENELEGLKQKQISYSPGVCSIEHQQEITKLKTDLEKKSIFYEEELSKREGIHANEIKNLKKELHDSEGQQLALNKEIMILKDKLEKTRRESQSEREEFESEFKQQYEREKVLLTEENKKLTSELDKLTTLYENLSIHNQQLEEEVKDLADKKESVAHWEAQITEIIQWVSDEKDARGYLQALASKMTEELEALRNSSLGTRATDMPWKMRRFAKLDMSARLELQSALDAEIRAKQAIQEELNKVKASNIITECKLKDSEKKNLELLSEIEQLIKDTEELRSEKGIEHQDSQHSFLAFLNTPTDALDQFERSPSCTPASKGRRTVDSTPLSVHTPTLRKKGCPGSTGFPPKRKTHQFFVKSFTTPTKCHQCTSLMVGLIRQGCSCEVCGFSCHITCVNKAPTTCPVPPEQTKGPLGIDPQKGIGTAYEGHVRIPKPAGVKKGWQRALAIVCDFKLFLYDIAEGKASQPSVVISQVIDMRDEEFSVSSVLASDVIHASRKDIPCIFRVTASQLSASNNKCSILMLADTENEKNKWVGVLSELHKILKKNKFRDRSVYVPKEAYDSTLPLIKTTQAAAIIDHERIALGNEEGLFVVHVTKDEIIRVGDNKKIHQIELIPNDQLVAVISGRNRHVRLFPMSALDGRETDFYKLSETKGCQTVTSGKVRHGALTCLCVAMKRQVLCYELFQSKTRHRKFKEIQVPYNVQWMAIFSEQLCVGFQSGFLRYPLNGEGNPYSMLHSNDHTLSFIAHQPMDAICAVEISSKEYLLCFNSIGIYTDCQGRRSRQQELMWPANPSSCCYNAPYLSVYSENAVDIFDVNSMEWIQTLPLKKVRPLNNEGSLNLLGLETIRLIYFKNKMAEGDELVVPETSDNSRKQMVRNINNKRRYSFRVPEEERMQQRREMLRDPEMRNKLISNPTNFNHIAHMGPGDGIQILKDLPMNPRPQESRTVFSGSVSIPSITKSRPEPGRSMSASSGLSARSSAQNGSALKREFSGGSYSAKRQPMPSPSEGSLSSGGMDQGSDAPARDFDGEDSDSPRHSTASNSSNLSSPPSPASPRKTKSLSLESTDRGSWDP
# Chain of NUAK family SNF1-like kinase 1 (Homo sapiens) (O60285 whole entry): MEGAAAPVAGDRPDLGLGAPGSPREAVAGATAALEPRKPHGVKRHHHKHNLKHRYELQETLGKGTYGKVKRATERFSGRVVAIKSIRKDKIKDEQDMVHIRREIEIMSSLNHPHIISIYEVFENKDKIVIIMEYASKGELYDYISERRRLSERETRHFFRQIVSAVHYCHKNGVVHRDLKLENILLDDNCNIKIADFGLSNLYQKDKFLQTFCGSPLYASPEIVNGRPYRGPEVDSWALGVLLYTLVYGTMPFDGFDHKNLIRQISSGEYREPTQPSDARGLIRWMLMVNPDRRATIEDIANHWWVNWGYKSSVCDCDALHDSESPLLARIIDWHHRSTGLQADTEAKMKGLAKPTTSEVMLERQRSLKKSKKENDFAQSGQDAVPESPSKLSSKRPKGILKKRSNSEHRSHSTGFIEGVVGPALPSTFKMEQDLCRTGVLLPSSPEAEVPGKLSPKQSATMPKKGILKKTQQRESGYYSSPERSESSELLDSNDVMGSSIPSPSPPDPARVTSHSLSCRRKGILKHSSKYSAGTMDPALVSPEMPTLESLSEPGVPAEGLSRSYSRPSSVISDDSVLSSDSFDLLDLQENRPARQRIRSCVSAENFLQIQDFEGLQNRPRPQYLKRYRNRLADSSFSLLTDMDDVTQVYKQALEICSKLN
# Chain of RAC-alpha serine/threonine-protein kinase (Homo sapiens) (P31749 whole entry, the tested form may be a part): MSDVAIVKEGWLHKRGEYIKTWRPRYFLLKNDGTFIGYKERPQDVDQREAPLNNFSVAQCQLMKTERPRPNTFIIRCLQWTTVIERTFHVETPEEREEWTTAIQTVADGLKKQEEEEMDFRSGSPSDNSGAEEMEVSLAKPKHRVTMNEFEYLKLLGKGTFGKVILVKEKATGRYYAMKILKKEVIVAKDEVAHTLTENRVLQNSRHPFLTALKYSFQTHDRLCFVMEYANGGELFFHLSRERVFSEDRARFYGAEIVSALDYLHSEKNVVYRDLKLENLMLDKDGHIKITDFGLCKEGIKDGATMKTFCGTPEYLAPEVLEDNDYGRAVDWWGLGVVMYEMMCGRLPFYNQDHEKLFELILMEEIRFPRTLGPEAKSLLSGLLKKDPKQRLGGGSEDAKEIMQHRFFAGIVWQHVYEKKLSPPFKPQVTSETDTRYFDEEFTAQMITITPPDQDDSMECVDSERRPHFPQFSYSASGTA
# Chain of Mitogen-activated protein kinase kinase kinase kinase 5 (Homo sapiens) (Q9Y4K4 whole entry, looked up, the tested form may be a part): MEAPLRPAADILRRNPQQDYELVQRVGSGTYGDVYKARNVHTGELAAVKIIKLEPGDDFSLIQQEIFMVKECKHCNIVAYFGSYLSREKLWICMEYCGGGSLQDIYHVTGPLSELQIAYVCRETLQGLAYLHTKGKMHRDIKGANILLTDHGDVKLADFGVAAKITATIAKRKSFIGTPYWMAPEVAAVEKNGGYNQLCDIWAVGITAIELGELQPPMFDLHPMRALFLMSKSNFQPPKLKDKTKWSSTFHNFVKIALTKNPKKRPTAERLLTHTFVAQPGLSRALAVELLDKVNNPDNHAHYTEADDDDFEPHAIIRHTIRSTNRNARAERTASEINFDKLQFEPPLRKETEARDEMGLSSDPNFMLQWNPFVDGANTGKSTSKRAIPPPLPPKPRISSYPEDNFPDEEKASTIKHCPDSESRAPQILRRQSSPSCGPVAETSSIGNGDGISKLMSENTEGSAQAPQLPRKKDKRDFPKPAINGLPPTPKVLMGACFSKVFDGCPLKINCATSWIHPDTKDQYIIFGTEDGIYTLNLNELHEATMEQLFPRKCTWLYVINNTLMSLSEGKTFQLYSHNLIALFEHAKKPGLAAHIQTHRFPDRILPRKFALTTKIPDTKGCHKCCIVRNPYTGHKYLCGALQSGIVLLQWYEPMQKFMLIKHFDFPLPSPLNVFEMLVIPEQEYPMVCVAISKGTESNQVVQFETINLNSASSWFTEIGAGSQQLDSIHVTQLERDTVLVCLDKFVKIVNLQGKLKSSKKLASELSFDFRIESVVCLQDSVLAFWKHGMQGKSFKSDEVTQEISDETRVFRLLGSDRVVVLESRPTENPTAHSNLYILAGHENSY
# Chain of MAP kinase-interacting serine/threonine-protein kinase 1 (Homo sapiens) (Q9BUB5 whole entry, looked up, the tested form may be a part): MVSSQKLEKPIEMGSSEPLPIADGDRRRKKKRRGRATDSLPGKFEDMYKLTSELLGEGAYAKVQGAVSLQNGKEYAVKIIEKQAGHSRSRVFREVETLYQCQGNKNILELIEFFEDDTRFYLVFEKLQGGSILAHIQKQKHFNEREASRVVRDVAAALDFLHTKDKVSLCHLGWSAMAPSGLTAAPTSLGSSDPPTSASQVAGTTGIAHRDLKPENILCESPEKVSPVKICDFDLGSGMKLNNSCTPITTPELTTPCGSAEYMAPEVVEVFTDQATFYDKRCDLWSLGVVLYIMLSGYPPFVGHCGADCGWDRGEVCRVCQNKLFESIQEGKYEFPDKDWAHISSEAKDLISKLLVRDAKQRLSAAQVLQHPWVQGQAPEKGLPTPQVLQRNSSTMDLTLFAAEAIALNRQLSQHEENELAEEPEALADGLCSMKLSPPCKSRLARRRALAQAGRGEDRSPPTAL
# Chain of Serine/threonine-protein kinase Sgk2 (Homo sapiens) (Q9HBY8 whole entry, the tested form may be a part): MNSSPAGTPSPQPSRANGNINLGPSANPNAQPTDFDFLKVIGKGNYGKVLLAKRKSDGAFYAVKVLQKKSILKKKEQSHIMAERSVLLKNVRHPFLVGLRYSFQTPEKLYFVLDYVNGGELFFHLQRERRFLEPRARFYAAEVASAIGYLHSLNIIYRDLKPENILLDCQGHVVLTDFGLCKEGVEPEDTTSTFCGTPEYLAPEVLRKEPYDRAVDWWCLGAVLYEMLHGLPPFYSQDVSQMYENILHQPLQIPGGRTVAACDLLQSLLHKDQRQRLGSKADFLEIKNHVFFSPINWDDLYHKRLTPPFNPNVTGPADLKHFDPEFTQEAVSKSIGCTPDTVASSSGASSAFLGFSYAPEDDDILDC
Compound,IC50 [1] [nM],Kd [2] [nM],inhibition [3] [%],inhibition [4] [%],inhibition [5] [%],inhibition [6] [%],inhibition [7] [%],inhibition [8] [%],inhibition [9] [%],inhibition [10] [%],inhibition [11] [%],inhibition [12] [%],inhibition [13] [%],inhibition [14] [%],inhibition [15] [%],inhibition [16] [%],IC50 [17] [nM],Activity [18] [%],Activity [19] [%]
CC(C)n1nc(-c2cnc(N)c(OC(F)(F)F)c2)cc1[C@H]1[C@@H]2CN(C3COC3)C[C@@H]21,195,11,14.5,-7.5,30.1,1.7,-6.8,25.1,7.5,8.6,22.1,30.3,0.4,1.1,2.7,7.2,5920,> 50,> 50
Nc1ncc(-c2cc([C@H]3[C@@H]4CN(C5COC5)C[C@@H]43)n(CC3CC3)n2)cc1C(F)(F)F,144,5.1,16.4,-0.3,29.1,-0.4,2.9,22.2,0.1,3.8,44.6,22.4,4.3,-3.8,0.3,-7.5,3500,> 50,> 50
